From ChEMBL document CHEMBL1124759, “Fluoronaphthyridines and quinolones as antibacterial agents. 2. Synthesis and structure-activity relationships of new 1-tert-butyl 7-substituted derivatives” (J Med Chem, 1990)
Values after ≈ are worked out from the molar mass of the structure shown.

Tests used:
Enterococcus faecalis = test: In vitro minimum inhibitory concentration (MIC) against Enterococcus faecalis A 9808 at 37 degrees C for 18 h.; type: functional
Procedure, shortened: (§1)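 Two-fold serial broth dilution in nutrient broth. Inoculum adjusted to 10^6 cfu/mL. Compounds tested from 0.0005 to 250 µg/mL.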

Escherichia coli [1] = test: In vitro minimum inhibitory concentration (MIC) against Escherichia coli A 15119 at 37 degrees Celsius for 18 h.; type: functional; procedure, shortened: as §1
Enterococcus faecium = test: In vitro minimum inhibitory concentration (MIC) against Enterococcus faecium A 24885 at 37 degrees C for 18 h.; type: functional; procedure, shortened: as §1
Klebsiella pneumoniae [2] = test: In vitro minimum inhibitory concentration (MIC) against Klebsiella pneumoniae A 9664 at 37 degrees C for 18 h.; type: functional; procedure, shortened: as §1
Morganella morganii = test: In vitro minimum inhibitory concentration (MIC) against Morganella morganii A 15153 at 37 degrees C for 18 h.; type: functional; procedure, shortened: as §1
Pseudomonas aeruginosa [3] = test: In vitro minimum inhibitory concentration (MIC) against Pseudomonas aeruginosa A 9843 at 37 degree C for 18 h; type: functional; procedure, shortened: as §1
Staphylococcus aureus [4] = test: In vitro minimum inhibitory concentration (MIC) against Staphylococcus aureus Smith A 9537 at 37 degrees C for 18 hr; type: functional; procedure, shortened: as §1
Serratia marcescens = test: In vitro minimum inhibitory concentration (MIC) against Serratia marcescens A 20019 at 37 degrees C for 18 hr; type: functional; procedure, shortened: as §1
Enterobacter cloacae = test: In vitro minimum inhibitory concentration (MIC) against Enterobacter cloacae A 9656 at 37 degrees C for 18 h.; type: functional
Escherichia coli [5] = test: In vitro minimum inhibitory concentration (MIC) against Escherichia coli A 15119 at 37 degrees C for 18 h.; type: functional; procedure, shortened: as §1
Escherichia coli [6] = test: Efficacy on systematic infections against Escherichia coli A 15119 after oral administration in mice; type: functional; settings: read-out: PD50
Procedure, shortened: (§2)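 Mice given compound orally after lethal systemic infection. Read-out is the oral dose protecting 50% of mice from death (PD50), reported in mg/kg.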

Klebsiella pneumoniae [7] = test: Efficacy on systematic infections against Klebsiella pneumoniae A 9664 after oral administration in mice; type: functional; settings: read-out: PD50; procedure, shortened: as §2
Klebsiella pneumoniae [8] = test: In vitro minimum inhibitory concentration (MIC) against Klebsiella pneumoniae A 9664 at 37 degrees Celsius for 18 h.; type: functional; procedure, shortened: as §1
Pseudomonas aeruginosa [9] = test: Efficacy on systematic infections against Pseudomonas aeruginosa A 9843 after oral administration in mice; type: functional; settings: read-out: PD50; procedure, shortened: as §2
Staphylococcus aureus [10] = test: Efficacy on systematic infections against Staphylococcus aureus A 9537 after oral administration in mice; type: functional; settings: read-out: PD50; procedure, shortened: as §2
Pseudomonas aeruginosa [11] = test: In vitro minimum inhibitory concentration (MIC) against Pseudomonas aeruginosa A 9843 at 37 degrees Celsius for 18 h; type: functional; procedure, shortened: as §1
[12] = (§3) Tested for aqueous solubility; type: physicochemical; settings: aqueous medium; read-out: S
Procedure, shortened: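 An excess of solid was shaken overnight in water for injection at isoelectric pH. The mixture was filtered, and the filtrate was diluted and quantified by HPLC with UV detection.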

Klebsiella pneumoniae [13] = test: In vitro minimum inhibitory concentration (MIC) […] A 9664 at 37 degrees Celsius for 18 h.; type: functional; procedure, shortened: as §1
[14] = as §3; settings: aqueous medium
Klebsiella pneumoniae [15] = test: In vitro minimum inhibitory concentration (MIC) against Klebsiella pneumoniae A 9664 at 37 degrees C for 18 h; type: functional; procedure, shortened: as §1
Mus musculus [16] = test: Dose to protect 50% of mice from lethal infection after intravenous administration; type: functional
Mus musculus [17] = test: Dose to protect 50% of mice from lethal infection after peroral administration.; type: functional; settings: po; procedure, shortened: as §2
Canis familiaris [18] = organism: Canis familiaris; settings: dog, in vivo, po, 25 mg/kg
Canis familiaris [19] = test: in vivo; settings: dog, po, 25 mg/kg
Canis familiaris [20] = test: in vivo; settings: dog, po, 25 mg/kg; remark: listed apart in the source
in vivo = settings: dog, urine, po, 25 mg/kg
Staphylococcus aureus [21] = test: Efficacy on systematic infections against Staphylococcus aureus Smith A 9537 after oral administration in mice; type: functional; settings: read-out: PD50; procedure, shortened: as §2

SMILES | MIC (Enterococcus faecalis) | MIC (Enterococcus faecium) | MIC (Klebsiella pneumoniae [2]) | MIC (Morganella morganii) | MIC (Pseudomonas aeruginosa [3]) | MIC (Staphylococcus aureus [4]) | MIC (Serratia marcescens) | MIC (Enterobacter cloacae) | MIC (Escherichia coli [5]) | ED50 (Escherichia coli [6]) | ED50 (Klebsiella pneumoniae [7]) | ED50 (Pseudomonas aeruginosa [9]) | other results
CC(C)(C)n1cc(C(=O)O)c(=O)c2cc(F)c(N3C[C@@H](N)[C@@H](F)C3)nc21.CS(=O)(=O)O | 0.5 µg/mL | 4 µg/mL | 0.06 µg/mL | 0.5 µg/mL | 2 µg/mL | 0.015 µg/mL | 0.5 µg/mL | 0.25 µg/mL |  |  |  |  | MIC (Escherichia coli [1]): 0.25 µg/mL
CS(=O)(=O)O.C[C@H]1CN(c2nc3c(cc2F)c(=O)c(C(=O)O)cn3C(C)(C)C)C[C@@H]1N | 0.06 µg/mL | 0.5 µg/mL |  | 0.13 µg/mL | 0.25 µg/mL | 0.008 µg/mL | 0.13 µg/mL | 0.015 µg/mL | 0.015 µg/mL | 2.4 mg/kg | 6.3 mg/kg | 6.3 mg/kg | MIC (Klebsiella pneumoniae [8]): 0.06 µg/mL; ED50 (Staphylococcus aureus [10]): 1.6 mg/kg
CCNCC1CCN(c2nc3c(cc2F)c(=O)c(C(=O)O)cn3C(C)(C)C)C1 (centres undefined) | 2 µg/mL (≈ 5.12 µM) | 8 µg/mL (≈ 20.5 µM) | 0.25 µg/mL (≈ 0.64 µM) | 1 µg/mL (≈ 2.56 µM) |  | 0.13 µg/mL (≈ 0.333 µM) | 1 µg/mL (≈ 2.56 µM) | 0.25 µg/mL (≈ 0.64 µM) | 0.13 µg/mL (≈ 0.333 µM) |  |  |  | MIC (Pseudomonas aeruginosa [11]): 2 µg/mL (≈ 5.12 µM)
CC(C)(C)n1cc(C(=O)O)c(=O)c2cc(F)c(N3C[C@H]4C[C@@H]3CN4)cc21.CS(=O)(=O)O | 2 µg/mL | 4 µg/mL |  | 2 µg/mL | 0.5 µg/mL | 0.5 µg/mL | 0.25 µg/mL | 0.25 µg/mL | 0.5 µg/mL |  |  |  | solubility [12]: 230 µg/mL; MIC (Klebsiella pneumoniae [13]): 0.13 µg/mL
CN1C2CCC1CN(c1cc3c(cc1F)c(=O)c(C(=O)O)cn3C(C)(C)C)C2.Cl | 2 µg/mL | 8 µg/mL | 0.13 µg/mL | 1 µg/mL | 4 µg/mL | 0.13 µg/mL | 0.5 µg/mL | 0.13 µg/mL |  |  |  |  | MIC (Escherichia coli [1]): 0.5 µg/mL
CC(C)(C)n1cc(C(=O)O)c(=O)c2cc(F)c(N3C[C@H]4C[C@@H]3CN4)nc21 | 0.13 µg/mL (≈ 0.361 µM) | 1 µg/mL (≈ 2.77 µM) |  | 0.25 µg/mL (≈ 0.694 µM) | 0.25 µg/mL (≈ 0.694 µM) | 0.06 µg/mL (≈ 0.166 µM) | 0.06 µg/mL (≈ 0.166 µM) | 0.06 µg/mL (≈ 0.166 µM) | 0.06 µg/mL (≈ 0.166 µM) | 1.8 mg/kg | 4.9 mg/kg | 4.7 mg/kg | solubility [14]: 80 µg/mL (≈ 222 µM); MIC (Klebsiella pneumoniae [15]): 0.06 µg/mL (≈ 0.166 µM); LD50 (Mus musculus [16]): 303 mg/kg; LD50 (Mus musculus [17]): 5000 mg/kg; ED50 (Staphylococcus aureus [10]): 1.6 mg/kg; AUC (Canis familiaris [18]): 55000 ng·h/mL; Cmax (Canis familiaris [19]): 5600 ng/mL; half-life (Canis familiaris [20]): 4.5 h; dose excreted (in vivo): 20%
O=C(O)c1cn(C2CC2)c2cc(N3CCNCC3)c(F)cc2c1=O [CIPROFLOXACIN] | 0.5 µg/mL (≈ 1.51 µM) | 4 µg/mL (≈ 12.1 µM) | 0.03 µg/mL (≈ 0.0905 µM) | 0.015 µg/mL (≈ 0.0453 µM) | 0.13 µg/mL (≈ 0.392 µM) | 0.13 µg/mL (≈ 0.392 µM) | 0.3 µg/mL (≈ 0.905 µM) |  |  | 1 mg/kg | 1.5 mg/kg | 2.6 mg/kg | ED50 (Staphylococcus aureus [21]): 3.4 mg/kg
CCn1cc(C(=O)O)c(=O)c2cc(F)c(N3CCNCC3)cc21 [NORFLOXACIN] | 4 µg/mL (≈ 12.5 µM) | 8 µg/mL (≈ 25.1 µM) | 0.03 µg/mL (≈ 0.0939 µM) | 0.015 µg/mL (≈ 0.047 µM) | 0.5 µg/mL (≈ 1.57 µM) | 0.25 µg/mL (≈ 0.783 µM) | 0.13 µg/mL (≈ 0.407 µM) | 0.06 µg/mL (≈ 0.188 µM) | 0.13 µg/mL (≈ 0.407 µM) | 13 mg/kg | 8 mg/kg | 12.6 mg/kg | ED50 (Staphylococcus aureus [21]): 1.9 mg/kg
